Measured values taken from ChEMBL document CHEMBL2057177, “Analogues of fenarimol are potent inhibitors of Trypanosoma cruzi and are efficacious in a murine model of Chagas disease” (J Med Chem, 2012).
pIC50: −log10 of the molar value. In brackets after ≈: the same amount, converted by molar mass. Activity calls are given as the source filed them. No cut-off for these calls is given here.

Tests used:
[1] = Plasma concentration in Swiss mouse at 20 mg/kg, po after 8 hrs; format: ADME, organism-based; parameters: dose 20 mg/kg, route oral
In short: (§1)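 Nonfasted male Swiss outbred mice (23.8–39.9 g), fed throughout. Dosed by oral gavage as solution or suspension in aqueous vehicle. Plasma assayed by LC-MS against blank-plasma standards after acetonitrile precipitation; LLOQ 0.001–0.015 μM.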

Trypanosoma cruzi [2] = test: Antitrypanosomal activity against trypomastigotes of Trypanosoma cruzi Tulahuen infected in Swiss mouse model of chagas disease assessed as increase of host survival at 2 mg/kg, po administered 8 days after post infection qd for 5 days; format: functional, organism-based; parameters: dose 2 mg/kg
In short: (§2)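 Female outbred Swiss mice, about 8 weeks old, infected ip with Tulahuén parasites; five mice per group. Daily dosing starts day 8 post-infection. Oral doses given by gavage in HPMC vehicle (0.5% HPMC, 0.4% Tween 80, 0.5% benzyl alcohol); ip doses in PBS with 0.4% Tween 80 and 10% PEG400. Tail-prick blood taken days 8, 9, 12, 14, 16, 19 and 27 post-infection, red cells lysed, and live trypomastigotes counted by hemocytometer. % efficacy = (vehicle mean − treated mean)/vehicle mean × 100. Survival recorded as surviving/infected-and-treated.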

[3] = Plasma concentration in Swiss mouse at 50 mg/kg, po after 1 hr; format: ADME, organism-based; parameters: dose 50 mg/kg, route oral; in short: as §1
Trypanosoma cruzi [4] = test: Antitrypanosomal activity against trypomastigotes of Trypanosoma cruzi Tulahuen infected in Swiss mouse model of chagas disease assessed as decrease in parasite level in blood at 50 mg/kg, po administered 8 days after post infection qd for 5 days; format: functional; parameters: scale not given: the % may be the effect or the level left; in short: as §2
Trypanosoma cruzi [5] = test: Antitrypanosomal activity against trypomastigotes of Trypanosoma cruzi Tulahuen infected in Swiss mouse model of chagas disease assessed as increase of host survival at 10 mg/kg, po administered 8 days after post infection qd for 5 days; format: functional, organism-based; parameters: dose 10 mg/kg; in short: as §2
Trypanosoma cruzi [6] = test: Antitrypanosomal activity against trypomastigotes of Trypanosoma cruzi Tulahuen infected in Swiss mouse model of chagas disease assessed as decrease in parasite level in blood at 2 mg/kg, po administered 8 days after post infection qd for 5 days; parameters: scale not given: the % may be the effect or the level left
[7] = Plasma concentration in Swiss mouse at 50 mg/kg, po after 24 hrs; format: ADME, organism-based; parameters: dose 50 mg/kg, route oral; in short: as §1
Trypanosoma cruzi [8] = test: Antitrypanosomal activity against trypomastigotes of Trypanosoma cruzi Tulahuen infected in Swiss mouse model of chagas disease assessed as decrease in parasite level in blood at 20 mg/kg, po administered 8 day after post infection qd for 20 days; format: functional; parameters: scale not given: the % may be the effect or the level left; in short: as §2
Trypanosoma cruzi [9] = test: Antitrypanosomal activity against trypomastigotes of Trypanosoma cruzi Tulahuen infected immunosuppressed Swiss mouse assessed as level of parasite in blood at 20 mg/kg, po administered after 2 cycles of immunosuppression qd for 10 days; format: functional, organism-based; parameters: dose 20 mg/kg
In short: (§3)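 Female Swiss mice infected ip with Tulahuén parasites; oral gavage dosing in HPMC vehicle, daily from day 8 post-infection. Dosing is followed by 10 days without compound. If blood is then parasite-free, mice receive cyclophosphamide ip 50 mg/kg/day, up to three cycles (4 days on, 3 rest). Parasitemia counted in tail-prick blood by hemocytometer.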

[10] = Plasma concentration in Swiss mouse at 20 mg/kg, po after 1 hr; format: ADME, organism-based; parameters: dose 20 mg/kg, route oral; in short: as §1
[11] = Plasma concentration in Swiss mouse at 50 mg/kg, po after 8 hrs; format: ADME, organism-based; parameters: dose 50 mg/kg, route oral; in short: as §1
Trypanosoma cruzi [12] = test: Antitrypanosomal activity against trypomastigotes of Trypanosoma cruzi Tulahuen infected in Swiss mouse model of chagas disease assessed as level of parasite in blood at 20 mg/kg, po qd for 20 days measured after 30 day; format: functional, organism-based; parameters: dose 20 mg/kg; in short: as §3
[13] = Kinetic solubility of the compound at pH 6.5 by nephelometric analysis; format: physicochemical; conditions: buffer, read-out: Kinetic_solubility
CYP3A4/5 = CYP3A4/5 (Homo sapiens, UniProt P08684+P20815); test: Inhibition of […] in human liver microsomes at 20 uM; format: ADME, Microsome
Trypanosoma cruzi [14] = test: Antitrypanosomal activity against trypomastigotes of Trypanosoma cruzi Tulahuen infected in Swiss mouse model of chagas disease assessed as decrease in parasite level in blood at 10 mg/kg, ip administered 8 days after post infection qd for 5 days; format: functional; parameters: scale not given: the % may be the effect or the level left; conditions: route intraperitoneal; in short: as §2
Trypanosoma cruzi [15] = test: Antitrypanosomal activity against trypomastigotes of Trypanosoma cruzi Tulahuen expressing the beta- galactosidase gene infected rat L6 cells after 96 hrs; format: functional, organism-based; conditions: L6, 96 h
In short: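 Tulahuén trypomastigotes expressing β-galactosidase, maintained by serial passage in L6 cells. L6 cells seeded and left 24 h at 37 °C, 5% CO2, then infected at MOI 3 for 48 h. Compound exposure 96 h, benznidazole control. CPRG with 0.3% Nonidet P-40 added, absorbance at 530 nm after 4−6 h. IC50 taken from % inhibition curve; mean of at least two assays.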

Trypanosoma cruzi [16] = test: Antitrypanosomal activity against trypomastigotes of Trypanosoma cruzi Tulahuen infected in Swiss mouse model of chagas disease assessed as decrease in parasite level in blood at 100 mg/kg, ip administered 8 days after post infection qd for 5 days; format: functional; parameters: scale not given: the % may be the effect or the level left; conditions: route intraperitoneal; in short: as §2
Trypanosoma cruzi [17] = test: Antitrypanosomal activity against trypomastigotes of Trypanosoma cruzi Tulahuen infected in Swiss mouse model of chagas disease assessed as increase of host survival at 100 mg/kg, ip administered 8 days after post infection qd for 5 days; format: functional, organism-based; parameters: dose 100 mg/kg; in short: as §2

CC[C@@H]([C@H](C)O)n1ncn(-c2ccc(N3CCN(c4ccc(OC[C@@H]5CO[C@@](Cn6cncn6)(c6ccc(F)cc6F)C5)cc4)CC3)cc2)c1=O [POSACONAZOLE]
concentration at 8 h [1]: 13.6 µM
Activity (Trypanosoma cruzi [2]): Active
concentration at 1 h [3]: 6.4 µM
Activity (Trypanosoma cruzi [4]): 100%
Activity (Trypanosoma cruzi [5]): Active
Activity (Trypanosoma cruzi [6]): 100%
concentration at 24 h [7]: 3.8 µM
Activity (Trypanosoma cruzi [8]): >99%
Activity (Trypanosoma cruzi [9]): inactive
concentration at 1 h [10]: 6.3 µM
concentration at 8 h [11]: 11.1 µM
Activity (Trypanosoma cruzi [12]): Active
solubility kinetic [13]: 3.1 µg/mL (≈ 4.42 µM)
inhibition at 20 µM (CYP3A4/5): 98%
Activity (Trypanosoma cruzi [14]): 100%

OC(c1ccc(Cl)cc1)(c1cncnc1)c1ccccc1Cl (stereo unspecified) [FENARIMOL]
pIC50 (Trypanosoma cruzi [15]): 6.46
concentration at 8 h [1]: 0.08 µM
Activity (Trypanosoma cruzi [16]): 80%
concentration at 1 h [10]: 2.1 µM
inhibition at 20 µM (CYP3A4/5): 66%
Activity (Trypanosoma cruzi [17]): Active
